# Assay results pooled from the literature.
# Lines come from different studies, so protocols differ.
# Effect on: cell growth or viability
SMILES,cell line,method,concentration,time,endpoint,value
C[C@H](Nc1ccc2c(c1)OCCn1cc(N3C(=O)OC[C@H]3C(F)F)nc1-2)C(N)=O,MDA-MB-453,ATP luminescence,,5 days,EC50,45.7 nM
Cc1cnc(CNC(=O)c2c(=O)c3ccc(N4CCCN(C)CC4)nc3n3c2sc2ccccc23)cn1,HK-1,MTS,,72 h,IC50,1000 nM
CO[C@H]1[C@H](O[C@H]([C@H]2O[C@@H](n3ccc(=O)[nH]c3=O)[C@H](O)[C@@H]2O)[C@H](NCCCNC(=O)[C@@H](NC(=O)[C@@H](NC(=O)N[C@H](C(=O)O)C(C)C)[C@@H]2CCN=C(N)N2)[C@@H](OC(=O)CCCCCCCCCCCCN(O)C(=N)N)C(C)C)C(=O)O)O[C@H](CN)[C@H]1O,MDA-MB-453,WST-1,,,IC50,880 nM
Cc1nc(Nc2ncc(C(=O)Nc3c(C)cccc3Cl)s2)cc(N2CC[C@H](O)C2)n1,RS4-11,ATP luminescence,10 µM,72 h,inhibition,46%
Nc1ccn([C@@H]2O[C@H](CO)[C@@H](O)C2(F)F)c(=O)n1,HCCC9810,CCK-8,,,IC50,2030 nM
CN1CCC(NC2CCc3[nH]c4c(C(N)=O)ccc(-c5ccccc5Cl)c4c3C2)CC1 (stereo not shown),MX1,,,96 h,IC50,19.5 nM
COC(=O)[C@H]1[C@@H](O)[C@@]2(O)c3c(OC)cc(O[C@@H]4O[C@@H]([C@H](O)CO)CO[C@H]4OC)cc3O[C@@]2(c2ccc(OC)cc2)[C@@H]1c1ccccc1,HK-1,MTS,,72 h,IC50,5 nM
COc1cc([C@@H]2c3cc4c(cc3[C@@H](O[C@@H]3O[C@@H]5CO[C@@H](C)O[C@H]5[C@H](O)[C@H]3O)[C@H]3COC(=O)[C@H]23)OCO4)cc(OC)c1O,SNU-638,SRB,,72 h,IC50,590 nM
CCCCCCCCCCCCCCCCCCOc1cccc(CC(=O)OCC[N+](CC)(CC)CC)c1,NCI-H460,SRB,10 µM,,inhibition,33%
COc1cccc2c1C(=O)c1c(O)c3c(c(O)c1C2=O)C[C@@](O)(C(=O)CO)C[C@@H]3O[C@H]1C[C@H](N)[C@H](O)[C@H](C)O1,MX1,,,96 h,IC50,22.5 nM
Cc1sc2c(c1C)C(c1ccc(Cl)cc1)=N[C@@H](CC(=O)NCCCCNC(=O)COc1cccc3c1C(=O)N(C1CCC(=O)NC1=O)C3=O)c1nnc(C)n1-2 (stereo partly shown),MDA-MB-453,CCK-8,,72 h,IC50,2720 nM
CO[C@H]1[C@H](O[C@H]([C@H]2O[C@@H](n3ccc(=O)[nH]c3=O)[C@H](O)[C@@H]2O)[C@H](NCCCNC(=O)[C@@H](NC(=O)[C@@H](NC(=O)N[C@H](C(=O)O)C(C)C)[C@@H]2CCN=C(N)N2)[C@@H](O)C(C)C)C(=O)O)O[C@H](CN)[C@H]1O,MDA-MB-453,WST-1,,,IC50,> 35000 nM
N/C(=N\O)c1ccc(-c2cc(CNc3cccc4cccnc34)on2)cc1,NCI-H460,MTS,,72 h,IC50,95100 nM
